Activity calls are given as the source filed them. The calls are words filed in the database; no cut-off is given here.
Legend:
Cortical neurone = test: Inhibition of etoposide-induced death of mouse E15.5 cortical neurones; assay type: functional
Outline: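 Primary cortical neurons from E15 wild-type mouse embryos were exposed to etoposide at 1.25 and 2.5 µM, with compound alongside DMSO. Etoposide alone served as the control. Live cells were stained with calcein-AM for 45 min, quenched with hemoglobin, and whole wells were imaged and counted automatically. Survival is relative to untreated cultures set to 100%. At least six independent experiments were run, each in triplicate.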

Mus musculus = species on record: Mus musculus; test: Toxicity against mouse E15.5 cortical neurones at 10 uM; settings: in vitro
Outline: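 E15 mouse primary cortical neurons were cultured in neurobasal/B27 and exposed to compound at 10 µM. Live cells were counted after calcein-AM staining, with hemoglobin quench and whole-well imaging. Each experiment was repeated at least six times.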

[1] = target: Cellular tumor antigen p53 (Mus musculus) (UniProt P02340); test: Inhibition of p53-mediated increase in p21/WAF1 level at 300 nM; assay type: functional; settings: filed as antagonist
Chain of Cellular tumor antigen p53 (Mus musculus) (P02340 whole entry): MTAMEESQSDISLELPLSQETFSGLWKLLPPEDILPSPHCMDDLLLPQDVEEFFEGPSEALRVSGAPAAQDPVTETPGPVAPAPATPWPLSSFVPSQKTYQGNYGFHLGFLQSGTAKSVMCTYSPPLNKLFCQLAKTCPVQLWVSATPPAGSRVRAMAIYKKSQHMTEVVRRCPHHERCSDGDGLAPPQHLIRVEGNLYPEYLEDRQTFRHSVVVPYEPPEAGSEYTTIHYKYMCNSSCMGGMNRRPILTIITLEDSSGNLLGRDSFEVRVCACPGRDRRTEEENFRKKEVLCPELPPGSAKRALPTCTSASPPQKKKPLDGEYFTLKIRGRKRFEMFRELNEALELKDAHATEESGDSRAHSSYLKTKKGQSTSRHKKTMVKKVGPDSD
Outline: (§1)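 Wild-type E15 mouse cortical neurons were kept 3 days in vitro in neurobasal/B27 and treated with etoposide to trigger p53 activation. Time-course and concentration-dependent experiments were run. p21/WAF1 protein was detected by western blot of total extracts made in boiling SDS/Tris buffer.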

Rattus norvegicus [2] = species on record: Rattus norvegicus; test: Protection against axotomy-induced RGC apoptosis in Wistar rat intravitreally injected with 0.06 uM; assay type: functional
Outline: (§2)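 Adult male Wistar rats (300-400 g) had the optic nerve transected, and RGCs were retrogradely labeled with FluoroGold placed on the stump. Compound or vehicle (DMSO 2%), 3 µL, was injected intravitreally on days 0, 3 and 7. Eyes were taken on day 14 and retinas flat-mounted. FG-positive RGCs were counted blind in fields at three eccentricities. Groups had n = 3-6, with DMSO as baseline; results are given as mean ± sem.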

Rattus norvegicus [3] = species on record: Rattus norvegicus; test: Protection against axotomy-induced RGC apoptosis in Wistar rat intravitreally injected with 6 uM; assay type: functional; outline: as §2
[4] = target: Cellular tumor antigen p53 (Mus musculus) (UniProt P02340); test: Inhibition of p53-mediated increase in p21/WAF1 level at 30 nM; assay type: functional; settings: filed as antagonist; outline: as §1

Q: With Br.Cc1ccc(C(=O)Cn2c3c(sc2=N)CCCCC3)cc1 as the molecule, how does the Activity (Cortical neurone) read?
A: inactive

Q: And the Activity (Mus musculus)?
A: Non-toxic

Q: For Br.N=c1sc2c(n1CC(=O)c1ccc([N+](=O)[O-])cc1)CC1CCCCC1C2 (stereo not given), which Activity (Cortical neurone) is on record?
A: Active

Q: What about the Activity (Mus musculus) of the same molecule?
A: Non-toxic

Q: How did the Activity (Cortical neurone) turn out when Br.Cc1ccc(C(=O)Cn2c3c(sc2=N)CCCC3)cc1 was run?
A: Active

Q: What about the Activity [1] of the same molecule?
A: Antagonist

Q: And the Activity (Rattus norvegicus [2])?
A: 98%

Q: And the Activity (Rattus norvegicus [3])?
A: 131%

Q: Which EC50 (Cortical neurone; read-out: ED50 (the source's name)) does the source give for O=[N+]([O-])c1ccc(-c2cn3c4c(sc3n2)CCCC4)cc1 here?
A: 0.03 µM

Q: What about the Activity [4] of the same molecule?
A: Antagonist

Q: What about the Activity (Rattus norvegicus [2]; in the assay text read “6 uM” for “0.06 uM”) of the same molecule?
A: inactive

Q: And the Activity (Rattus norvegicus [3])?
A: inactive

Q: What about the Activity (Mus musculus) of the same molecule?
A: Non-toxic

Q: Which Activity (Cortical neurone) does the source give for Br.Cc1ccc(C(=O)Cn2c3c(sc2=N)CC2CCCCC2C3)cc1 (stereo not given) here?
A: inactive

Q: And the Activity (Mus musculus)?
A: Non-toxic

Q: For Br.COc1ccc(C(=O)Cn2c3c(sc2=N)CCCC3)cc1, which Activity (Cortical neurone) is on record?
A: inactive

Q: What about the Activity (Mus musculus) of the same molecule?
A: Non-toxic

Q: For O=[N+]([O-])c1ccc(-c2cn3c4c(sc3n2)CC2CCCCC2C4)cc1 (stereo not given), which Activity (Mus musculus) is on record?
A: Non-toxic

Q: Which Activity (Mus musculus) does the source give for Br.COc1ccc(C(=O)Cn2c3c(sc2=N)CC2CCCCC2C3)cc1 (stereo not given) here?
A: Non-toxic

Q: With Br.N=c1sc2c(n1C/C(=N/O)c1ccc([N+](=O)[O-])cc1)CCCC2 as the molecule, how does the Activity (Cortical neurone) read?
A: inactive

Q: What about the Activity (Mus musculus) of the same molecule?
A: Non-toxic

Q: Which Activity (Cortical neurone) does the source give for Br.N=c1sc2c(n1CC(=O)c1ccc([N+](=O)[O-])cc1)CCCC2 here?
A: Active

Q: What about the Activity [1] of the same molecule?
A: Antagonist

Q: What about the Activity (Rattus norvegicus [2]) of the same molecule?
A: 150%

Q: And the Activity (Mus musculus)?
A: Non-toxic
